Data set [1] is described as follows: Lipophilicity. Particulars: octanol/water. The format is physicochemical.
For a further data set, the species on record is Canis familiaris. Nature of the data set: In vitro metabolic turnover (% parent lost) after exposure to dog hepatic microsomes (hepatic first pass metabolism). The class given is functional. The following applies: Canis lupus familiaris, Liver. The essentials:
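Dog liver microsomes with an NADPH-regenerating system, shaken at 37 °C. Centrifuged, then parent compound quantified by reverse-phase HPLC with UV detection at 215 nm. Turnover (% parent lost) taken from the peak-area difference versus a control incubation lacking NADPH regeneration.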

A further data set concerns the target Substance-P receptor (Homo sapiens, UniProt P25103). Nature of the data set: Binding affinity to Tachykinin receptor 1 stably expressed in chinese hamster ovary (CHO) cells. The format is cell-based. A digest of the protocol: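 Membranes from CHO cells stably expressing human NK1 receptor, grown in DMEM/F12 with 10% FCS and 4 mM glutamine. Incubated 40 min at 22 °C with 0.7–1.0 nM [3H]substance P (final) in HEPES 50 mM/3 mM MnCl2, pH 7.4, 3 µg protein.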

Data set [2] concerns Mustela putorius furo. The data set is described as follows: Compound was evaluated in vivo for its antiemetic activity in ferret, which was administered subcutaneously 90 minutes before (90 ptt) induction of emesis. The format is functional. A digest of the protocol:
(§1)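 Adult male ferrets (1.0–1.7 kg), whole-body X-irradiation at 2 Gy over about 5 min. Antagonist given sc 90 min before irradiation or immediately after it. Retches and vomits counted. ID90 is the lowest dose giving ≥90% inhibition of emesis versus untreated irradiated controls; n per group reported.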

Data set [3] has as its system Mustela putorius furo. The data set is described as follows: Compound was evaluated in vivo for its antiemetic activity in ferret, which was administered subcutaneously immediately after (0 ptt) induction of emesis. The format is functional. A digest of the protocol: as §1
Data set [4] in a line: Compound was evaluated in vivo for plasma clearance in dog after intravenous dose at 2 mg/Kg. The format is ADME, organism-based, Canis lupus familiaris. The following applies: read-out: Clp. The essentials: (§2)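 Beagle dogs, iv then oral crossover at 2 mg/kg with wash-out between doses. Blood drawn predose and at 0.08–8 h; plasma prepared at about 5 °C. Parent compound measured by solid-phase extraction and reversed-phase HPLC-UV. Plasma clearance taken from iv dosing; oral bioavailability F calculated from both routes.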

The nature of data set [5]: Oral bioavailability in dog. The class given is ADME, organism-based, Canis lupus familiaris. Particulars: in vivo. A digest of the protocol:
as §2

A short description of data set [6]: Partition coefficient (logD). The following applies: octanol/water. The format is physicochemical.
Data set [7] deals with Substance-P receptor (Meriones unguiculatus). Nature of the data set: Compound was evaluated for its ex vivo binding affinity towards substance P receptor measured 15 minutes post administration to gerbil. The following applies: Gerbillinae.
For data set [8], the system named is Mustela putorius furo. The data set is described as follows: Compound was evaluated in vivo for its antiemetic activity in ferret, which was administered subcutaneously 90 minutes before (90 ptt) induction of emesis;>80% inhibition observed. The format is functional.

Molecules are shown by their SMILES.

Substance-P receptor, sequence (P25103 whole entry): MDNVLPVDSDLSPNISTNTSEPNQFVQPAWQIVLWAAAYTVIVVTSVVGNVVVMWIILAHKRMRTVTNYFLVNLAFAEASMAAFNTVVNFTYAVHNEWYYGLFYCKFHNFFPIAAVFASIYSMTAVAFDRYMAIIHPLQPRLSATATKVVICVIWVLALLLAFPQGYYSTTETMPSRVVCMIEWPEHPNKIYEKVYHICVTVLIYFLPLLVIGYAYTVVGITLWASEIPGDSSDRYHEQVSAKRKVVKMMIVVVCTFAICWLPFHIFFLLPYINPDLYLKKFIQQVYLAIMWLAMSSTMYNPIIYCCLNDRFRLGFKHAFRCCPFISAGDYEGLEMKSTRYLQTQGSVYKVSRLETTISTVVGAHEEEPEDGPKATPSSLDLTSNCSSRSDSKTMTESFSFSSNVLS

Broadly, the logD is lipophilicity at a set pH, counting ionised and neutral species. The term Ki denotes a measure of affinity in units of concentration, obtained from inhibition or displacement. Read a high Ki as weaker binding. In data set [1], `COc1ccc(Br)cc1CN[C@H]1CCCN[C@H]1c1ccccc1` had a logD of 2.5. Also, the Metabolic turnover in the data set listed under Canis familiaris stood at 60%. For the same compound, the inhibition constant Ki on Substance-P receptor was 0.0501 nM.
Turning to `COc1ccc(-c2nnn(C)n2)cc1CN[C@H]1CCCN[C@H]1c1ccccc1`, the logD in [1] turned out to be 1.4. Further, in the data set filed under Canis familiaris, the Metabolic turnover was 63%. Further, the ID90 with Mustela putorius furo [2] is greater than 3 mg/kg. Affinity on Substance-P receptor was put at a Ki of 2.51 nM.
In the case of `COc1ccc(SC)cc1CN[C@H]1CCCN[C@H]1c1ccccc1`, the log distribution coefficient (logD) in data set [1] was determined as 2. Besides, the Metabolic turnover in the data set filed under Canis familiaris came to 94%. Besides, the ID90 in the data set on Mustela putorius furo [3] was determined as 1 mg/kg. The affinity on Substance-P receptor, expressed as Ki, was 0.0794 nM.
As to `COc1ccc(-c2c(C)nn(C)c2C)cc1CN[C@H]1CCCN[C@H]1c1ccccc1`, in data set [1], the pH-dependent lipophilicity (logD) came to 2.3. Also, the Metabolic turnover in the data set filed under Canis familiaris came out at 82%. The compound also gave a Ki at Substance-P receptor of 0.794 nM.
`COc1ccc(-c2nccn2C)cc1CN[C@H]1CCCN[C@H]1c1ccccc1` had a pH-dependent lipophilicity (logD) in data set [1] of 1.2. Besides, the Metabolic turnover in the data set filed under Canis familiaris amounted to 90%. Also, in the data set on Mustela putorius furo [2], the ID90 is greater than 3 mg/kg. The compound further showed an inhibitory constant (Ki) at Substance-P receptor of 2 nM.
On to `COc1ccc(-n2cncn2)cc1CN[C@H]1CCCN[C@H]1c1ccccc1`, for which, in data set [1], the log distribution coefficient (logD) stood at 1.2. Also, the Metabolic turnover in the data set listed under Canis familiaris was found to be 55%. Moreover, the figures for the ID90 with Mustela putorius furo [2] and with Mustela putorius furo [3] were greater than 3 mg/kg and 3 mg/kg, respectively. Further, affinity on Substance-P receptor was put at a Ki of 0.158 nM.
As for `COc1ccc(-c2ccco2)cc1CN[C@H]1CCCN[C@H]1c1ccccc1`, the logD in [1] is 3. Besides, the Metabolic turnover in the data set listed under Canis familiaris amounted to 100%. This compound gave an ID90 in the data set on Mustela putorius furo [2] greater than 3 mg/kg. The same compound gave an inhibition constant Ki on Substance-P receptor of 0.501 nM.
`COc1ccc(F)cc1CN[C@H]1CCCN[C@H]1c1ccccc1`: the pH-dependent lipophilicity (logD) in data set [1] came out at 1.8. This compound also showed an ID90 with Mustela putorius furo [3] of 3 mg/kg. Further, at Substance-P receptor, the Ki is 0.158 nM.
Usually bioavailability stands for the share of a dose that reaches the circulation, judged against a reference dose that is usually intravenous. In data set [1], `COc1ccc(-c2ccoc2)cc1CN[C@H]1CCCN[C@H]1c1ccccc1` gave a log distribution coefficient (logD) of 2.5. In addition, in data set [4], the clearance came out at 45 mL/min/kg. Besides, the bioavailability in data set [5] was less than 10%. The Metabolic turnover in the data set filed under Canis familiaris turned out to be 85%. For the same compound, the ID90 with Mustela putorius furo [2] and with Mustela putorius furo [3] was 0.3 mg/kg in each case. The compound also showed an inhibition constant Ki on Substance-P receptor of 0.0631 nM.
The compound `COc1ccc(-c2nnnn2C)cc1CN[C@H]1CCCN[C@H]1c1ccccc1` had a logD in data set [1] of 0.5. In addition, the Metabolic turnover in the data set listed under Canis familiaris was found to be 27%. The ID90 in the data set on Mustela putorius furo [2] was greater than 3 mg/kg. The compound also gave a Ki on Substance-P receptor of 0.2 nM.
`COc1ccc(-n2cnnn2)cc1CN[C@H]1CCCN[C@H]1c1ccccc1`: the logD in data set [6] stood at 0.8. Further, the clearance in data set [4] was determined as 24 mL/min/kg. The same compound displayed a bioavailability in data set [5] of 76%. Besides, the Metabolic turnover in the data set listed under Canis familiaris came out at 51%. Also, the ID90 in the data set on Mustela putorius furo [2] and in the data set with Mustela putorius furo [3] was 0.1 mg/kg throughout. Further, affinity at Substance-P receptor was put at a Ki of 0.0501 nM.
On to `COc1ccc(-c2ccncc2)cc1CN[C@H]1CCCN[C@H]1c1ccccc1`, for which the logD in data set [1] was determined as 2.2. The Metabolic turnover in the data set filed under Canis familiaris worked out at 98%. The ID90 in the data set on Mustela putorius furo [3] was 0.3 mg/kg. The same compound had an inhibition constant (Ki) at Substance-P receptor of 0.0631 nM.
For `COc1ccc(-c2nccs2)cc1CN[C@H]1CCCN[C@H]1c1ccccc1`, in that order: 2.3, 61%, greater than 3 mg/kg and 0.794 nM.
As a reminder, the ED50 is the dose that gives a 50% effect, or the effect in half of the subjects. Low values mean greater potency, high ones weaker potency. On to `COc1ccc(S(C)(=O)=O)cc1CN[C@H]1CCCN[C@H]1c1ccccc1`, for which the logD in [1] was 0.2. In data set [4], the clearance was 23 mL/min/kg. The compound also gave a bioavailability in data set [5] of 42%. Also, the Metabolic turnover in the data set listed under Canis familiaris was 25%. Moreover, the ID90 in the data set with Mustela putorius furo [2] and in the data set with Mustela putorius furo [3] was greater than 10 mg/kg each time. At Substance-P receptor, this compound gave an inhibitory constant (Ki) of 0.501 nM. For the same compound, in data set [7], the median effective dose (ED50) was greater than 0.3 mg/kg.
As to `COc1ccc(-c2c(C)noc2C)cc1CN[C@H]1CCCN[C@H]1c1ccccc1`, the log distribution coefficient (logD) in [1] was found to be 2.3. Further, in the data set filed under Canis familiaris, the Metabolic turnover was 92%. For the same compound, the ID90 in the data set on Mustela putorius furo [2] turned out to be 1 mg/kg. This compound also had a Ki on Substance-P receptor of 0.0501 nM.
As to `COc1ccccc1CN[C@H]1CCCN[C@H]1c1ccccc1` [CP-99994], in data set [1], the logD was determined as 1.4. Besides, in data set [4], the clearance worked out at 94 mL/min/kg. This compound displayed a bioavailability in data set [5] of less than 10%. The Metabolic turnover in the data set listed under Canis familiaris was 100%. Moreover, the ID90 in the data set on Mustela putorius furo [8] and in the data set with Mustela putorius furo [3] was 1 mg/kg in each case.
`COc1ccc(-c2ccsc2)cc1CN[C@H]1CCCN[C@H]1c1ccccc1` had a logD in data set [1] of 3.1. Also, in the data set listed under Canis familiaris, the Metabolic turnover is 92%. The compound further returned an ID90 in the data set with Mustela putorius furo [3] greater than 3 mg/kg. The compound further showed a Ki at Substance-P receptor of 0.0316 nM.
`COc1ccc(-n2ncnn2)cc1CN[C@H]1CCCN[C@H]1c1ccccc1` displayed a logD in data set [6] of 0.8. Also, the Metabolic turnover in the data set listed under Canis familiaris was found to be 65%. This compound also displayed an ID90 in the data set with Mustela putorius furo [2] greater than 1 mg/kg. Besides, on Substance-P receptor, the inhibitory constant (Ki) is 0.126 nM.
Regarding `COc1ccc(-c2cncnc2)cc1CN[C@H]1CCCN[C@H]1c1ccccc1`, the logD in data set [1] is 1.4. Also, in the data set filed under Canis familiaris, the Metabolic turnover turned out to be 36%. The ID90 in the data set on Mustela putorius furo [2] was greater than 3 mg/kg; with Mustela putorius furo [3] it was 3 mg/kg. The same compound had an inhibitory constant (Ki) at Substance-P receptor of 0.158 nM.

Source of the values: ChEMBL document CHEMBL1128642, “Discovery of an orally bioavailable NK1 receptor antagonist, (2S,3S)-(2-methoxy-5-tetrazol-1-ylbenzyl)(2-phenylpiperidin-3-yl)amine (GR203040), with potent antiemetic activity” (J Med Chem, 1995).
